Data reported in ChEMBL document CHEMBL3763126, “Development of sigma-1 (σ1) receptor fluorescent ligands as versatile tools to study σ1 receptors” (Eur J Med Chem, 2016).

How the values were obtained:
[1] = Displacement of [3H]-DTG from sigma 2 receptor in Wistar hannover rat liver membrane after 120 mins; type: cell membranes
Outline: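 Six to nine concentrations of test drug, two or three experiments in duplicate; IC50 for inhibition of specific binding, Ki from nonlinear curve fitting.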

[2] = molecular target: Sigma non-opioid intracellular receptor 1 (Cavia porcellus, UniProt Q60492); experiment: Displacement of [3H]-pentazocine from sigma 1 receptor in guinea pig brain membrane after 120 mins; type: cell membranes
Outline: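 IC50 from six to nine drug concentrations, two or three experiments with duplicate samples; Ki obtained by nonlinear curve fitting.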

[3] = molecular target: T1, Sigma non-opioid intracellular receptor 1 (Homo sapiens, UniProt Q99720); experiment: Displacement of 5-(Dimethylamino)-2-(6-((5-(4-(4-methylpiperidin-1-yl)butyl)-5,6,7,8-tetrahydronaphthalen-2-yl)oxy)hexyl)isoindoline-1,3-dione from sigma 1 receptor (unknown origin) expressed in MCF7 after 75 mins by flow cytometry
[4] = molecular target: T1, Sigma non-opioid intracellular receptor 1; experiment: Displacement of 5-(Dimethylamino)-2-{6-[(5-(4-(4-methylpiperidin-1-yl)butyl)naphthalen-2-yl)oxy]hexyl}isoindole-1,3-dione from sigma 1 receptor (unknown origin) expressed in MCF7 cells after 75 mins by flow cytometry

T1 sequence (Q99720 whole entry): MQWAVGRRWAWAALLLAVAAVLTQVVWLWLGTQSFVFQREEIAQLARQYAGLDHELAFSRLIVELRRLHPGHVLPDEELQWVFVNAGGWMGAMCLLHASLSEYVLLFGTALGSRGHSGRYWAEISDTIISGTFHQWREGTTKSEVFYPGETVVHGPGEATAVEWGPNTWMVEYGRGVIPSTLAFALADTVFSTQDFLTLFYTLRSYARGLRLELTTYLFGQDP
Sequence of Sigma non-opioid intracellular receptor 1 (Cavia porcellus, UniProt Q60492) (Q60492 whole entry): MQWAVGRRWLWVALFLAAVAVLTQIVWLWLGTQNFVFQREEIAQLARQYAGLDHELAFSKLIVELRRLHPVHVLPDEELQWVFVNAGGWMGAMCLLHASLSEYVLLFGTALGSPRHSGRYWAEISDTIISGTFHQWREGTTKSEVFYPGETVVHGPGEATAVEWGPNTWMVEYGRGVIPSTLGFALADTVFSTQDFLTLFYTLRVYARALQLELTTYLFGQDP

Ki [1] [nM] | Ki [2] [nM] | IC50 [3] [nM] | IC50 [4] [nM] | Structure (SMILES)
48.3 | 3.61 | – | – | CC1CCN(CCCCC2CCCc3cc(OCCCCCCN4C(=O)c5ccc(N(C)C)cc5C4=O)ccc32)CC1 (stereo not drawn)
17.9 | – | 15.5 | 10.6 | COc1ccc2c(CCCCN3CCC(C)CC3)cccc2c1
4.24 | – | – | – | COc1cc2c(cc1OC)CN(CCCN1CCc3c(OC)cccc3C1=O)CC2
48.7 | 1.01 | 11.3 | 12.1 | COc1ccc2c(c1)CCCC2CCCCN1CCC(C)CC1 (stereo not drawn)
179 | – | – | – | COc1cccc2c1CCCC2CCC(=O)N1CCN(C2CCCCC2)CC1 (stereo not drawn)
45.6 | 5.2 | – | – | CC1CCN(CCCCc2cccc3cc(OCCCCCCN4C(=O)c5ccc(N(C)C)cc5C4=O)ccc23)CC1
